ChEMBL document CHEMBL4325889, “Natural products hybrids: 3,5,4'-Trimethoxystilbene-5,6,7-trimethoxyflavone chimeric analogs as potential cytotoxic agents against diverse human cancer cells” (Eur J Med Chem, 2019)

Key:
Type in all cases: functional
SN12C = assay: Growth inhibition of human SN12C cells at 10 uM after 48 hrs by SRB assay relative to control; settings: read-out: GI
Outline: (§1)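 Screened at the National Cancer Institute by the standard NCI protocol using the sulforhodamine B assay, which measures cellular protein. Single dose of 10 µM. Result is percent growth inhibition; values above 100% mean cell number fell below the initial population. Values are the average of duplicates.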

NCI-H522 = assay: Growth inhibition of human NCI-H522 cells at 10 uM after 48 hrs by SRB assay relative to control; settings: NCI-H522, 48 h, read-out: GI; outline: as §1
IGROV-1 = assay: Growth inhibition of human IGROV1 cells at 10 uM after 48 hrs by SRB assay relative to control; settings: IGROV-1, 48 h, read-out: GI; outline: as §1
SK-MEL-2 = assay: Growth inhibition of human SK-MEL-2 cells at 10 uM after 48 hrs by SRB assay relative to control; settings: SK-MEL-2, 48 h, read-out: GI; outline: as §1
MOLT-4 = assay: Growth inhibition of human MOLT4 cells at 10 uM after 48 hrs by SRB assay relative to control; settings: MOLT-4, 48 h, read-out: GI; outline: as §1
CCRF-CEM = assay: Growth inhibition of human CCRF-CEM cells at 10 uM after 48 hrs by SRB assay relative to control; settings: read-out: GI; outline: as §1
Malme-3M = assay: Growth inhibition of human MALME-3M cells at 10 uM after 48 hrs by SRB assay relative to control; settings: read-out: GI; outline: as §1
SK-MEL-28 = assay: Growth inhibition of human SK-MEL-28 cells at 10 uM after 48 hrs by SRB assay relative to control; settings: SK-MEL-28, 48 h, read-out: GI; outline: as §1
SW-620 = assay: Growth inhibition of human SW620 cells at 10 uM after 48 hrs by SRB assay relative to control; settings: SW-620, 48 h, read-out: GI
Outline: (§2)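 NCI screen against its human cancer cell line panel by the standard NCI protocol, SRB protein stain. Single dose of 10 μM. Percent growth inhibition versus control; values above 100% mean the cell population fell below the starting number. Each value is the mean of duplicates.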

MCF7 = assay: Growth inhibition of human MCF7 cells at 10 uM after 48 hrs by SRB assay relative to control; settings: MCF7, 48 h, read-out: GI; outline: as §1
A549 = assay: Growth inhibition of human A549 cells at 10 uM after 48 hrs by SRB assay relative to control; settings: A549, 48 h, read-out: GI; outline: as §1
NCI-H23 = assay: Growth inhibition of human NCI-H23 cells at 10 uM after 48 hrs by SRB assay relative to control; settings: NCI-H23, 48 h, read-out: GI; outline: as §1
TK-10 = assay: Growth inhibition of human TK10 cells at 10 uM after 48 hrs by SRB assay relative to control; settings: TK-10, 48 h, read-out: GI; outline: as §2
UACC-257 = assay: Growth inhibition of human UACC257 cells at 10 uM after 48 hrs by SRB assay relative to control; settings: UACC-257, 48 h, read-out: GI; outline: as §2
HOP-62 = assay: Growth inhibition of human HOP62 cells at 10 uM after 48 hrs by SRB assay relative to control; settings: HOP-62, 48 h, read-out: GI; outline: as §1
OVCAR-4 = assay: Growth inhibition of human OVCAR4 cells at 10 uM after 48 hrs by SRB assay relative to control; settings: OVCAR-4, 48 h, read-out: GI; outline: as §1
COLO 205 = assay: Growth inhibition of human COLO205 cells at 10 uM after 48 hrs by SRB assay relative to control; settings: COLO 205, 48 h, read-out: GI; outline: as §1
RPMI-8226 = assay: Growth inhibition of human RPMI8226 cells at 10 uM after 48 hrs by SRB assay relative to control; settings: RPMI-8226, 48 h, read-out: GI; outline: as §1
HT-29 = assay: Growth inhibition of human HT-29 cells at 10 uM after 48 hrs by SRB assay relative to control; settings: HT-29, 48 h, read-out: GI; outline: as §1
CAKI-1 = assay: Growth inhibition of human Caki1 cells at 10 uM after 48 hrs by SRB assay relative to control; settings: CAKI-1, 48 h, read-out: GI; outline: as §1
SF-539 = assay: Growth inhibition of human SF539 cells at 10 uM after 48 hrs by SRB assay relative to control; settings: SF-539, 48 h, read-out: GI; outline: as §1
786-0 = assay: Growth inhibition of human 786-0 cells at 10 uM after 48 hrs by SRB assay relative to control; settings: 786-0, 48 h, read-out: GI; outline: as §1
HCT-15 = assay: Growth inhibition of human HCT15 cells at 10 uM after 48 hrs by SRB assay relative to control; settings: HCT-15, 48 h, read-out: GI; outline: as §1
SNB-75 = assay: Growth inhibition of human SNB75 cells at 10 uM after 48 hrs by SRB assay relative to control; settings: SNB-75, 48 h, read-out: GI; outline: as §2
LOX IMVI = assay: Growth inhibition of human LOXIMVI cells at 10 uM after 48 hrs by SRB assay relative to control; settings: read-out: GI; outline: as §1
NCI-H460 = assay: Growth inhibition of human NCI-H460 cells at 10 uM after 48 hrs by SRB assay relative to control; settings: NCI-H460, 48 h, read-out: GI; outline: as §1
UO-31 = assay: Growth inhibition of human UO31 cells at 10 uM after 48 hrs by SRB assay relative to control; settings: UO-31, 48 h, read-out: GI; outline: as §2
ACHN = assay: Growth inhibition of human ACHN cells at 10 uM after 48 hrs by SRB assay relative to control; settings: read-out: GI; outline: as §1
SF-295 = assay: Growth inhibition of human SF295 cells at 10 uM after 48 hrs by SRB assay relative to control; settings: SF-295, 48 h, read-out: GI; outline: as §1
U-251 = assay: Growth inhibition of human U251 cells at 10 uM after 48 hrs by SRB assay relative to control; settings: U-251, 48 h, read-out: GI; outline: as §2
NCI-H322M = assay: Growth inhibition of human NCI-H322M cells at 10 uM after 48 hrs by SRB assay relative to control; settings: read-out: GI; outline: as §1
HOP-92 = assay: Growth inhibition of human HOP92 cells at 10 uM after 48 hrs by SRB assay relative to control; settings: HOP-92, 48 h, read-out: GI; outline: as §1
SR = assay: Growth inhibition of human SR cells at 10 uM after 48 hrs by SRB assay relative to control; settings: read-out: GI; outline: as §2
MDA-MB-468 = assay: Growth inhibition of human MDA-MB-468 cells at 10 uM after 48 hrs by SRB assay relative to control; settings: MDA-MB-468, 48 h, read-out: GI; outline: as §1
Hs-578T = assay: Growth inhibition of human Hs 578T cells at 10 uM after 48 hrs by SRB assay relative to control; settings: read-out: GI; outline: as §1
KM12 = assay: Growth inhibition of human KM12 cells at 10 uM after 48 hrs by SRB assay relative to control; settings: KM12, 48 h, read-out: GI; outline: as §1

Compound: COc1cc2oc(-c3cccc(C(=O)Nc4ccc5c(c4)OCO5)c3)cc(=O)c2c(O)c1OC
- inhibition of growth at 10 µM (SN12C): 31.3%
- inhibition of growth at 10 µM (NCI-H522): 23.9%
- inhibition of growth at 10 µM (IGROV-1): 18.4%
- inhibition of growth at 10 µM (SK-MEL-2): 10.1%
- inhibition of growth at 10 µM (MOLT-4): -0.5%
- inhibition of growth at 10 µM (CCRF-CEM): 2.77%
- inhibition of growth at 10 µM (Malme-3M): 11.9%
- inhibition of growth at 10 µM (SK-MEL-28): 10.2%
- inhibition of growth at 10 µM (SW-620): 15.5%
- inhibition of growth at 10 µM (MCF7): 8.35%
- inhibition of growth at 10 µM (A549): 25.1%
- inhibition of growth at 10 µM (NCI-H23): 27.3%
- inhibition of growth at 10 µM (TK-10): 1.4%
- inhibition of growth at 10 µM (UACC-257): 21.8%
- inhibition of growth at 10 µM (HOP-62): 39.6%
- inhibition of growth at 10 µM (OVCAR-4): 99.9%
- inhibition of growth at 10 µM (COLO 205): 5.22%
- inhibition of growth at 10 µM (RPMI-8226): 20.2%
- inhibition of growth at 10 µM (HT-29): 23.7%
- inhibition of growth at 10 µM (CAKI-1): 23.1%
- inhibition of growth at 10 µM (SF-539): 11.2%
- inhibition of growth at 10 µM (786-0): 35.7%
- inhibition of growth at 10 µM (HCT-15): 6.45%
- inhibition of growth at 10 µM (SNB-75): 15.4%
- inhibition of growth at 10 µM (LOX IMVI): 11.8%
- inhibition of growth at 10 µM (NCI-H460): 45.7%
- inhibition of growth at 10 µM (UO-31): 17.9%
- inhibition of growth at 10 µM (ACHN): 24.8%
- inhibition of growth at 10 µM (SF-295): 7.93%
- inhibition of growth at 10 µM (U-251): 44.2%
- inhibition of growth at 10 µM (NCI-H322M): 19%
- inhibition of growth at 10 µM (HOP-92): 27%
- inhibition of growth at 10 µM (SR): 24.1%
- inhibition of growth at 10 µM (MDA-MB-468): 45.4%
- inhibition of growth at 10 µM (Hs-578T): 27.3%
- inhibition of growth at 10 µM (KM12): 29.4%
